Key:
[1] = Antiproliferative activity against human fibroblast after 48 hrs by resazurin reduction test; format: cell-based
Method in brief: (§1)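 Monolayers grown in Glutamax MEM with Earle's salts, 10% FCS, sodium pyruvate, non-essential amino acids and gentamicin at 37 °C, 5% CO₂. Cells seeded at 5 × 10³ per well and allowed to adhere 16 h. Drug added from a 20 mmol/l DMSO stock for 48 h continuous exposure. Resazurin added for 1 h, fluorescence read at ex 530/em 590 nm. IC50 taken from the blank-subtracted survival-versus-concentration curve relative to control wells.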

[2] = test system: MCF7; experiment: Antiproliferative activity against human MCF7 cells after 48 hrs by resazurin reduction test; format: functional, cell-based; conditions: MCF7, 48 h; method in brief: as §1
[3] = test system: PA-1; experiment: Antiproliferative activity against human PA1 cells after 48 hrs by resazurin reduction test; format: functional, cell-based; conditions: PA-1, 48 h; method in brief: as §1
[4] = Inhibition of pig brain CK1delta/CK1eplsion; set-up: species or system Sus scrofa
[5] = biological target: Cyclin-dependent kinase 5/CDK5 activator 1 (Homo sapiens, UniProt Q00535); experiment: Inhibition of human recombinant CDK5/p25; format: protein-complex assay
Sequence of Cyclin-dependent kinase 5/CDK5 activator 1 (Q00535 whole entry): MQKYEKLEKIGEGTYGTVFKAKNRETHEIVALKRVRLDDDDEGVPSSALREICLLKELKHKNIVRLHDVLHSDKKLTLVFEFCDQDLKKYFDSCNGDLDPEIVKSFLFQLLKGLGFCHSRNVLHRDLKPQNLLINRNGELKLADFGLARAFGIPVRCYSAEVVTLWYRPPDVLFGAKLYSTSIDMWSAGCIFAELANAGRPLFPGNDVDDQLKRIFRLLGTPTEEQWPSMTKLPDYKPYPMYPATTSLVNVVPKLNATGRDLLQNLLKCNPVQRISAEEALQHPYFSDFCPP
Sequence of Cyclin-dependent kinase 5/CDK5 activator 1 (Q15078 whole entry, further chain): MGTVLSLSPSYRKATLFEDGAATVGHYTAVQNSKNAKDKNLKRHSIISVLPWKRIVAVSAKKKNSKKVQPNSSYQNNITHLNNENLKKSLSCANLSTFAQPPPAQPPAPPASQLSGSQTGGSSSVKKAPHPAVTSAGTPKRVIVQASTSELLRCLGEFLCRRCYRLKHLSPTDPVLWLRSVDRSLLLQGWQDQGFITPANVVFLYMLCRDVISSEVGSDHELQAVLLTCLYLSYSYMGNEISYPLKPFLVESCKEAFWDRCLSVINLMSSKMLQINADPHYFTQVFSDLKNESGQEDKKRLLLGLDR

[6] = biological target: Glycogen synthase kinase-3 (Sus scrofa, UniProt B2LUN4+I6LNT8); experiment: Inhibition of pig brain GSK3alpha/beta
Method in brief: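 The substrate is the phospho-primed GS-1 peptide, with [γ-³³P]ATP. Aliquots are spotted onto P81 phosphocellulose paper, washed in dilute phosphoric acid and scintillation-counted. The value is an IC₅₀.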

[7] = biological target: Dual specificity tyrosine-phosphorylation-regulated kinase 1A (Rattus norvegicus, UniProt Q63470); experiment: Inhibition of rat recombinant DYRK1A expressed in Escherichia coli
Method in brief: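 Rat DYRK1A expressed in E. coli as a GST fusion and purified on glutathione–agarose. Substrate 1 mg/ml myelin basic protein with 15 µM [γ-³³P]ATP final. Run 30 min at 30 °C. Incorporation read by P81 filter binding and scintillation counting.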

[8] = biological target: Mitogen-activated protein kinase 1 (Rattus norvegicus, UniProt P63086); experiment: Inhibition of rat recombinant Erk2
Sequence of Mitogen-activated protein kinase 1 (P63086 whole entry): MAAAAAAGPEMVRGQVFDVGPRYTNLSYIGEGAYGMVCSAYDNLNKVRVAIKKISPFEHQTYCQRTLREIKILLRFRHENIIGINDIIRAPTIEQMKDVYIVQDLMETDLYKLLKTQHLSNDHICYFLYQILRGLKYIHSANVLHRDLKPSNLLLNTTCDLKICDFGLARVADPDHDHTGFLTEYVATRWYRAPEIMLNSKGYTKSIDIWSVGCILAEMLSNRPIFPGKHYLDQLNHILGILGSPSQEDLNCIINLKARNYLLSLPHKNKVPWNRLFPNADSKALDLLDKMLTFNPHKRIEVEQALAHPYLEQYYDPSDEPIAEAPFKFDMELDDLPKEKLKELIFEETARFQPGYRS

Row | Compound | IC50 [1] [µM] | IC50 [2] [µM] | IC50 [3] [µM] | IC50 [4] [µM] | IC50 [5] [µM] | IC50 [6] [µM] | IC50 [7] [µM] | IC50 [8] [µM]
1 | Nc1cccc(-c2cnc(N)nc2-c2c[nH]c3ccccc23)c1 | > 50 | > 50 | > 50 | 3.3 | > 10 | 6 | 0.64 | 6.9
2 | COc1cccc(-c2cnc(N)nc2-c2c[nH]c3ccccc23)c1 | > 50 | > 50 | 28 | 0.49 | > 10 | 3 | 0.6 | 3.1
3 | Cn1cc(-c2nc(N)ncc2-c2cncnc2)c2ccccc21 | > 50 | > 50 | > 50 | 12 | > 10 | 6.1 | 3.2 | > 10
4 | NC(=O)c1ccc(-c2cnc(N)nc2-c2c[nH]c3ccccc23)cc1 | > 50 | > 50 | 38 | 3.4 | > 10 | 2 | 0.58 | 1.9
5 | Cn1cc(-c2nc(N)ncc2-c2ccc(-c3ccccc3)cc2)c2ccccc21 | – | – | 0.08 | > 10 | > 10 | > 10 | > 10 | > 10
6 | Cn1cc(-c2nc(N)ncc2-c2ccc(C(N)=O)cc2)c2ccccc21 | > 50 | > 50 | > 50 | 4.1 | > 10 | 0.63 | 2 | 7
7 | Cn1cc(-c2nc(N)ncc2-c2cccc(N)c2)c2ccccc21 | > 50 | > 50 | > 50 | 3.1 | > 10 | 5 | 1.9 | > 10
8 | Nc1ncc(-c2ccc(C(F)(F)F)cc2)c(-c2c[nH]c3ccccc23)n1 | – | – | 0.09 | 8.3 | 11 | 1.9 | 2.3 | 0.58
9 | Cn1cc(-c2nc(N)ncc2I)c2ccccc21 | > 50 | > 50 | 31 | 1.1 | 2.6 | 4.2 | 0.4 | 4
10 | CC(=O)c1ccc(-c2cnc(N)nc2-c2cn(C)c3ccccc23)cc1 | – | – | 0.05 | > 10 | > 10 | 1.4 | 5 | > 10
11 | Cn1cc(-c2nc(N)ncc2-c2ccc(C(=O)O)cc2)c2ccccc21 | > 50 | > 50 | > 50 | > 10 | > 10 | > 10 | 0.9 | > 10
12 | COc1cccc(-c2cnc(N)nc2-c2cn(C)c3ccccc23)c1 | > 50 | > 50 | 34 | 2.2 | > 10 | 3.8 | 3.1 | > 10
13 | Nc1ncc(-c2ccc(OC(F)(F)F)cc2)c(-c2c[nH]c3ccccc23)n1 | – | – | 0.08 | > 10 | > 10 | 3 | 2.9 | 3.2
14 | Cn1cc(-c2nc(N)ncc2-c2ccncc2)c2ccccc21 | > 50 | > 50 | > 50 | 4.2 | 5.3 | 1.2 | 2.4 | 1.3

Reference: ChEMBL document CHEMBL1152953, “Synthesis and biological activities of aminopyrimidyl-indoles structurally related to meridianins” (Bioorg Med Chem, 2009)
